The text below walks through data of ChEMBL document CHEMBL1127047, “10,5-(Iminomethano)-10,11-dihydro-5H-dibenzo[a,d]cycloheptene and derivatives. Potent PCP receptor ligands” (J Med Chem, 1993).

For one assay, the target named is Glutamate NMDA receptor. Description: Inhibition of [3H]MK-801 binding to the PCP receptor site in guinea pig brain homogenate. Format: tissue-based.
A short description of assay [1]: In vitro neuroprotection against glutamate-induced toxicity at 5 uM using rat hippocampal cell cultures at 3 uM of glutamate. Format: functional, Hippocampus. In short, it runs like this:
(§1)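 Dissociated hippocampal cultures from 1–3 day postnatal Sprague–Dawley rats, papain-dissociated and treated with 5 μM cytosine arabinoside. Blind, coded test. In HEPES-buffered salt solution (pH 7.4, 32–34 °C), cultures got a 5 min preincubation with 1 μM glycine plus compound, then 5 min with glycine, compound and glutamate. Next day, 0.4% Trypan Blue; surviving cells in the grid were counted by phase contrast and expressed as % of highest count.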

Assay [2] is described as follows: In vitro neuroprotection against glutamate-induced toxicity at 5 uM using rat hippocampal cell cultures at 30 uM of glutamate. Format: functional, Hippocampus. In short, it runs like this:
as §1

Assay [3] in a line: In vitro neuroprotection against glutamate-induced toxicity at 5 uM using rat hippocampal cell cultures at 300 uM of glutamate. Type of assay: functional, Hippocampus. In short, it runs like this: as §1
The nature of assay [4]: In vitro neuroprotection against glutamate-induced toxicity at 10 uM using rat hippocampal cell cultures at 3 uM of glutamate. Type of assay: functional, Hippocampus. In short, it runs like this:
as §1

Assay [5] is described as follows: In vitro neuroprotection against glutamate-induced toxicity at 10 uM using rat hippocampal cell cultures at 30 uM of glutamate. Format: functional, Hippocampus. In short, it runs like this:
as §1

Assay [6] is described as follows: In vitro neuroprotection against glutamate-induced toxicity at 10 uM using rat hippocampal cell cultures at 300 uM of glutamate. Format: functional, Hippocampus. In a few lines:
as §1

Assay [7] in a line: In vitro neuroprotection against glutamate-induced toxicity at 5 uM using rat hippocampal cell cultures at 0 uM of glutamate. Type of assay: functional, Hippocampus. In short, it runs like this: as §1
Assay [8] in a line: In vitro neuroprotection against glutamate-induced toxicity at 5 uM using rat hippocampal cell cultures at 10 uM of glutamate. Type of assay: functional, Hippocampus. In short, it runs like this: as §1
A short description of assay [9]: In vitro neuroprotection against glutamate-induced toxicity at 5 uM using rat hippocampal cell cultures at 100 uM of glutamate. Type of assay: functional, Hippocampus. In a few lines: as §1
Assay [10] in a line: In vitro neuroprotection against glutamate-induced toxicity at 5 uM using rat hippocampal cell cultures at 1000 uM of glutamate. Type of assay: functional, Hippocampus. In a few lines:
as §1

The nature of assay [11]: In vitro neuroprotection against glutamate-induced toxicity at 10 uM using rat hippocampal cell cultures at 0 uM of glutamate. Format: functional, Hippocampus. In a few lines:
as §1

Assay [12] in a line: In vitro neuroprotection against glutamate-induced toxicity at 10 uM using rat hippocampal cell cultures at 10 uM of glutamate. Format: functional, Hippocampus. In short, it runs like this: as §1
The nature of assay [13]: In vitro neuroprotection against glutamate-induced toxicity at 10 uM using rat hippocampal cell cultures at 100 uM of glutamate. Format: functional, Hippocampus. In a few lines: as §1
Assay [14] can be described thus: In vitro neuroprotection against glutamate-induced toxicity at 10 uM using rat hippocampal cell cultures at 1000 uM of glutamate. Type of assay: functional, Hippocampus. In short, it runs like this:
as §1

Several values for one entry are separate records, joined by “and”; a condition that tells them apart may be missing. Equal values may be shown once.

By IC50 is commonly meant the concentration that gives 50% inhibition. Higher therefore signals weaker potency. As for `Ic1ccc2c(c1)C1CNC(C2)c2ccccc21` (stereo not given), the IC50 at Glutamate NMDA receptor worked out at 160 nM.

With `CC(=O)N1CC2c3cc([N+](=O)[O-])ccc3CC1c1ccccc12` (stereo not given), the IC50 on Glutamate NMDA receptor was greater than 10000 nM.

Regarding `COc1ccc2c(c1)C1CN(C)C2Cc2ccc(Br)cc21` (stereo not given), on Glutamate NMDA receptor, the half-inhibitory concentration (IC50) is 643 nM. This counts as sub-micromolar.

Take `c1ccc2c(c1)CC1NCC2c2ccccc21` (stereo in doubt; 3): the 50% inhibitory concentration (IC50) on Glutamate NMDA receptor is 59.4 nM.

`CC(=O)N1CC2c3ccccc3CC1c1ccccc12` (stereo not given) registered an IC50 at Glutamate NMDA receptor greater than 10000 nM.

Consider `CN1CC2c3ccccc3CC1c1ccccc12` (single isomer, unassigned; (+)), for which the Neuroprotection is reported as 74.7% in assay [1]; 62.7% in assay [2]; 58.7% in [3]; 93.6% in [4]; 92.1% in assay [5]; 56.6% in assay [6]. For the same molecule, the Neuroprotection in assay [7] worked out at 91%; in [8], 65%; in assay [9], 59.9%; in assay [10], 23.3%; in assay [11], 97.8%; in assay [12], 90%. Further, the values for the Neuroprotection in assay [13] and in [14] were 84% and 53.3%, respectively. Moreover, the half-maximal inhibitory concentration (IC50) at Glutamate NMDA receptor worked out at 826 nM.

`Clc1ccc2c(c1)C1CNC2Cc2ccccc21` (stereo not given) gave a half-inhibitory concentration (IC50) on Glutamate NMDA receptor of 690 nM. This lies in the sub-micromolar range.

With `c1ccc2c(c1)CC1NCC2c2ccccc21` (single isomer, unassigned; (+)), the Neuroprotection stood at 68.8% in assay [1]; 73.3% in assay [2]; 57.2% in assay [3]; 93.6% in [7]; 76.3% in assay [8]; 73.9% in [9]. For the same molecule, the Neuroprotection in assay [10] turned out to be 40.5%. Besides, on Glutamate NMDA receptor, the concentration for half-maximal inhibition (IC50) is 37.6 nM and 4.2 nM.

As for `CN(C)CCCN1CC2c3ccccc3CC1c1ccccc12` (stereo not given), the IC50 at Glutamate NMDA receptor came to 12000 nM.

At Glutamate NMDA receptor, `O=[N+]([O-])c1ccc2c(c1)C1CNC(C2)c2ccccc21` (stereo not given) showed an IC50 of 4300 nM.

Turning to `Clc1ccc2c(c1)C1CNC(C2)c2ccccc21` (stereo in doubt; (+)-13c), the IC50 at Glutamate NMDA receptor worked out at 32.1 nM.

`Nc1ccc2c(c1)C1CNC(C2)c2ccccc21` (stereo not given) returned an IC50 at Glutamate NMDA receptor of 486 nM. This IC50 is about 15-fold higher than that of the molecule before.

Turning to `COc1ccc2c(c1)C1CNC2Cc2ccccc21` (stereo not given), on Glutamate NMDA receptor, the IC50 came out at 332 nM.

Molecule `Clc1ccc2c(c1)C1CNC(C2)c2ccccc21` (stereo in doubt; 13c) yielded a 50% inhibitory concentration (IC50) at Glutamate NMDA receptor of 71.3 nM.

The molecule `COc1ccc2c(c1)C1CNC(C2)c2ccccc21` (stereo not given) returned an IC50 at Glutamate NMDA receptor of 168 nM.

Molecule `Cc1ccc2c(c1)C1CNC(C2)c2ccccc21` (stereo not given) came in with an IC50 on Glutamate NMDA receptor of 108 nM.

Regarding `CC12CNC(Cc3ccccc31)c1ccccc12` (stereo not given), on Glutamate NMDA receptor, the half-maximal inhibitory concentration (IC50) amounted to 119 nM.

As for `C[C@]12N[C@H](Cc3ccccc31)c1ccccc12` [DIZOCILPINE], the Neuroprotection in assay [1] is recorded as 98.3%; in [2] it was 95.5%; in assay [3], 90.3%; in [7], 97.5%; in assay [8], 94.7%; in [9], 93.9%. In [10], this molecule returned a Neuroprotection of 88.4%.

The molecule `Brc1ccc2c(c1)C1CNC(C2)c2ccccc21` (stereo not given) had a 50% inhibitory concentration (IC50) on Glutamate NMDA receptor of 51.7 nM.

As to `Fc1ccc2c(c1)C1CNC(C2)c2ccccc21` (stereo in doubt; 13e), at Glutamate NMDA receptor, the IC50 stood at 29.4 nM.

Regarding `Fc1ccc2c(c1)C1CNC(C2)c2ccccc21` (single isomer, unassigned; (-)), at Glutamate NMDA receptor, the half-maximal inhibitory concentration (IC50) stood at 531 nM.

In turn, `COc1ccc2c(c1)C1CNC2Cc2ccc(Br)cc21` (stereo not given) returned a 50% inhibitory concentration (IC50) at Glutamate NMDA receptor of 114 nM.

For the molecule `c1ccc2c(c1)CC1NCC2c2ccccc21` (racemic), the Neuroprotection in assay [1] is 85.3%; in assay [2], 71.5%; in [3] it was 39.9%; in assay [7], 99.1%; in [8], 76.6%; in [9], 61.3%. Besides, the Neuroprotection in [10] is on record as 25.5%.

Regarding `COc1ccc2c(c1)C1CNC2Cc2ccc(Cl)cc21` (stereo not given), the IC50 on Glutamate NMDA receptor was determined as 113 nM. This counts as sub-micromolar.

As to `Fc1ccc2c(c1)C1CNC(C2)c2ccccc21` (single isomer, unassigned; (+)), the IC50 at Glutamate NMDA receptor was determined as 15.5 nM.

For the molecule `c1ccc(CN2CC3c4ccccc4CC2c2ccccc23)nc1` (stereo not given), the IC50 at Glutamate NMDA receptor was greater than 10000 nM.

With `CC(C)N1CC2c3ccccc3CC1c1ccccc12` (stereo not given), the 50% inhibitory concentration (IC50) at Glutamate NMDA receptor was found to be 1880 nM.

In turn, `c1ccc(-c2ccc3c(c2)C2CNC(C3)c3ccccc32)cc1` (stereo not given) returned a half-inhibitory concentration (IC50) on Glutamate NMDA receptor of 421 nM.

Turning to `Fc1ccc2c(c1)C1CNC(C2)c2ccc(F)cc21` (stereo not given), at Glutamate NMDA receptor, the 50% inhibitory concentration (IC50) was 51.2 nM. This IC50 lies about 8.2-fold lower than the previous one.

At Glutamate NMDA receptor, `CN1CC2c3cc(Br)ccc3CC1c1ccccc12` (stereo not given) returned a 50% inhibitory concentration (IC50) of 1040 nM.

The molecule `Clc1ccc2c(c1)C1CNC(C2)c2ccccc21` (stereo in doubt; (-)-13c) returned an IC50 at Glutamate NMDA receptor of 931 nM.

The molecule `[N-]=[N+]=Nc1ccc2c(c1)C1CNC(C2)c2ccccc21` (stereo not given) came in with an IC50 at Glutamate NMDA receptor of 500 nM.
